The text below walks through data of PubChem BioAssay AID617 (SRMLSC, 2007).

The experiment deals with E. coli BW25113 ΔtolC growth inhibition, OD615. Nature of the experiment: E. coli ΔtolC antibacterial growth inhibition – strain BW25113 ΔtolC::kan, dose response (AID 617). In outline: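 System: E. coli BW25113 ΔtolC::kan bacteria. Amount: 1:1000 diluted subculture inoculum. Medium: LB broth supplemented with kanamycin at 50 µg/mL. Compound dosing: serial dilution series of compound. Schedule: 20 h exposure at 37 °C. Detection: OD615. Measure: IC50 of bacterial growth inhibition. Benchmarks: chloramphenicol control, 30 µM final.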
Turning to `O=S(=O)(Nc1nc2ccccc2nc1N1CCN(c2ccccn2)CC1)c1ccc(Cl)cc1`, the IC50 (usually the concentration needed to halve the response being measured) was 3.16 µM.

Take `O=C(CSc1nc2ccccc2o1)Nc1ccccc1N1CCCCCC1`: the IC50 was 11.7 µM.

Take `CCn1cc(C(=O)NC2CCCCC2C)c(=O)c2ccc(C)nc21` (configuration not stated): the half-inhibitory concentration (IC50) was 5.31 µM. Regarding `CSc1nc2ccc(NS(=O)(=O)c3ccc(Cl)s3)cc2s1`, the IC50 was 0.72 µM. Consider `O=S(=O)(Nc1nnc(-c2ccccc2)s1)c1ccc(Cl)cc1`, for which the IC50 is 3.74 µM.

With `COc1ccc(-c2[nH]ncc2-c2ccc3c(c2)OCCO3)c(O)c1`, the IC50 was 15.9 µM.

On to `CCOC(=O)c1cccc(NC(=O)c2cc3sccc3n2C)c1`, for which the IC50 is 9.82 µM. In the case of `O=C(c1noc2c1CCc1ccccc1-2)N1CCc2ccccc2C1`, the IC50 is 6.67 µM. In the case of `CCCCOc1ccc(NC2=NC3(CCCCC3)N=C(N)N2)cc1`, the IC50 was 2.64 µM. With `CCOC(=O)c1cn(CC)c2cc(N3CCOCC3)c(F)cc2c1=O`, the IC50 was 0.78 µM. For `C=CCn1c(SCC(=O)Nc2ccc3c(c2)CCC3)nnc1-c1cccs1`, the concentration for half-maximal inhibition (IC50) was 53.8 µM. Take `COc1ccc2c(c1)OC(O)(C(F)(F)C(F)F)CC2=O` (configuration not stated): the concentration for half-maximal inhibition (IC50) is 7.68 µM. The result for `CCOc1ccc(N(CC(=O)Nc2ccc(C)c(C)c2)S(=O)(=O)c2c(C)noc2C)cc1` reads 15.5 µM. For the molecule `Cc1ccc2[nH]c(=O)c(CN(Cc3nnnn3Cc3ccccc3)C3CCCC3)cc2c1`, the IC50 is 53.3 µM. In the case of `O=S(=O)(Nc1cccc2ncccc12)c1cccs1`, the IC50 was 5.24 µM.

With `CCC(=O)N1CCN(c2cc3c(cc2F)c(=O)c(C(=O)O)cn3CC)CC1`, the IC50 was less than 0.2 µM. Take `CCCOc1nc2c(c(=O)n(C)c(=O)n2C)n1Cc1cccc2ccccc12`: the IC50 is 28.2 µM. On to `O=C(CSc1nc2ccccc2[nH]1)Nc1cc(C(F)(F)F)ccc1N1CCOCC1`, for which the IC50 is 5.96 µM.

With `C=C(C)COc1ccc(-c2n[nH]c(C)c2-c2ccccc2)c(O)c1`, the IC50 is 8.47 µM. With `Fc1cccc2sc(Nc3nnc(-c4ccco4)o3)nc12`, the IC50 is 2.84 µM. For the molecule `CC(C)(C)OC(=O)N1CCC[C@H]1c1nnc(SCc2ccc(Cl)cc2Cl)o1`, the IC50 was 11 µM. For `CCC(C)(C)n1nnnc1C(c1cc2ccc(C)cc2[nH]c1=O)N(Cc1cccnc1)Cc1ccco1` (configuration not stated), the IC50 was 15.2 µM. For the molecule `O=C(Nc1ccc(Cl)c(Cl)c1)N1CCSC1c1ccco1` (configuration not stated), the 50% inhibitory concentration (IC50) is 5.12 µM. On to `O=C(CCNc1cc(Cl)cc(Cl)c1)c1ccco1`, for which the concentration for half-maximal inhibition (IC50) is 30.9 µM. The result for `O=C(Cc1ccc(Br)cc1)c1ccc(O)cc1O` reads 7.26 µM. With `O=C(COc1ccccc1)Nc1nnc(-c2ccc(Cl)s2)o1`, the IC50 is 1.86 µM. Take `O=C(CSc1ncc(-c2ccc(F)cc2)n1Cc1ccco1)Nc1ccc2c(c1)OCO2`: the concentration for half-maximal inhibition (IC50) is 7.29 µM.

Regarding `CSCCOC(=O)C1=C(C)NC(=O)CC1c1ccccc1Cl` (configuration not stated), the IC50 was 22.9 µM. The same measure for `O=C1Nc2ccccc2C12OCC(COc1ccc(Cl)cc1)O2` (configuration not stated): 17.4 µM. The same measure for `CCc1ccccc1N(C)C(=O)CCc1nc(-c2ccc(C)cc2)no1`: 13.8 µM; for `O=C(NCc1ccco1)c1ccc(S(=O)(=O)N2CCCc3ccccc32)cc1`: 30.2 µM. For `COc1ccc(-c2[nH]c(-c3cccc(OC)c3)nc2SCC(=O)NCc2ccco2)cc1`, the IC50 was 11.1 µM. Take `CCc1nnc(NC(=O)c2cccc(C(=O)Nc3nnc(CC)s3)n2)s1`: the IC50 is 2.16 µM. Take `Cc1ccc(S(=O)(=O)N(Cc2ccccc2)Cc2ccco2)cc1`: the IC50 was 10.8 µM. On to `Cc1ccc(S(=O)(=O)NCCSc2nnnn2-c2cc(C)ccc2C)cc1`, for which the IC50 is 13.4 µM. On to `O=C(Nc1cccc(Cl)c1)N(CCN1CCOCC1)Cc1cccc(Cl)c1`, for which the IC50 is 6.44 µM. The same measure for `O=C(CN1CCN(c2nc(-c3ccc(F)cc3)cs2)CC1)NCc1ccc2c(c1)OCO2`: 11.1 µM; for `CCOC(=O)c1c(C)c(C(=O)Nc2cc(OC)ccc2OC)c(C)n1CC`: 24.3 µM. Consider `Cc1ccc(C)c(Cn2c(CN(C)Cc3ccccc3)nc3c2c(=O)n(C)c(=O)n3C)c1`, for which the IC50 was 14.2 µM. The result for `CN1CCN(CC(=O)N2CCn3c4c(c5cc(C6CCCCC6)ccc53)CCCC42)CC1` (configuration not stated) reads 66.7 µM; that for `COc1ccc(S(=O)(=O)Nc2ccccc2C(=O)NCc2ccco2)cc1Br`, 9.63 µM; that for `O=C1CC(c2ccco2)CC2=C1C1c3ccccc3C(=O)N1c1ccccc1N2` (configuration not stated), 22.7 µM. Turning to `CCn1c(C(=O)N2CCC(Cc3ccccc3)CC2)cc2sccc21`, the IC50 is 10.2 µM. For `CCN1/C(=C(\O)c2ccccc2)C(=O)c2ccccc2S1(=O)=O`, the IC50 is 4.56 µM. For `COc1ccc(-c2cc(C(=O)N3CCCc4ccccc43)no2)cc1`, the IC50 was 20.5 µM. For `CCCCOc1[nH]c2nc(-c3ccco3)n(Cc3ccco3)c(=N)c2c1C#N`, the IC50 is 12 µM.

For `CCCCc1c(C)nn(-c2nnc3c4ccccc4n(CC)c3n2)c1C`, the IC50 is 1.77 µM. Consider `CC1CCCc2sc3nc(NCc4ccco4)n4ncnc4c3c21` (configuration not stated), for which the half-maximal inhibitory concentration (IC50) was 11.6 µM.

As for `CSCc1nnc(NC(=O)c2ccc(S(=O)(=O)N(CC(C)C)CC(C)C)cc2)o1`, the IC50 was 0.3 µM.

As for `Cc1cc(NC(=O)c2noc3c2CCCC3)nn1Cc1ccc(Cl)cc1`, the 50% inhibitory concentration (IC50) is 18.4 µM. As to `Cc1ccc(NC(=O)CN(C)S(=O)(=O)c2cccc3nsnc23)cc1Cl`, the IC50 was 17.8 µM.

With `CCOC(=O)c1ccc(Oc2nc(NC(C)(C)C)nc(N(C)C)n2)cc1`, the half-inhibitory concentration (IC50) is 14.9 µM. In the case of `CS(=O)c1nc(-c2ccc(Br)cc2)cc(-c2ccccc2)c1C#N` (configuration not stated), the IC50 was 10.4 µM.

`Cn1c(=O)n(Cc2ccccc2)c(=O)c2c1nc1n2CCCN1Cc1ccccc1`: the IC50 was 42.8 µM.

In the case of `CCN(C(=O)c1ccc(C(C)(C)C)cc1)c1nnc(Cn2nnc3ccccc32)s1`, the IC50 is 47.5 µM. For the molecule `c1ccc2oc(SCc3nc4ccccc4s3)nc2c1`, the IC50 was 29.1 µM. As for `Cc1[nH]c2ccccc2c1NC(=O)CN1CCN(c2cccc(C(F)(F)F)c2)CC1`, the IC50 was 12.5 µM.

Take `CC(C)(C)c1ccc(C(=O)CCCSC2=C(C#N)C(c3ccco3)C3=C(CCCC3=O)N2)cc1` (configuration not stated): the IC50 was 1.77 µM. For `COc1cccc(-c2cc(C(=O)N3CC4(C)CC3CC(C)(C)C4)no2)c1` (configuration not stated), the IC50 was 11 µM. `COc1ccc(C(C)(C)C)cc1NC(=O)Nc1ccc2c(c1)OCO2`: the IC50 is 5.28 µM. The result for `O=C1c2[nH]nc(-c3ccccc3O)c2C(c2cccc(Cl)c2)N1CC1CCCO1` (configuration not stated) reads 4.35 µM; that for `Cc1ccc2c(CC(=O)OCc3nc(N)nc(Nc4ccccc4C)n3)coc2c1`, 10 µM.

For the molecule `Cc1cc(C(=O)CSc2nc3ccccc3o2)c(C)n1C1CC1`, the IC50 was 7.02 µM. The same measure for `Cc1c(C(=O)N2CCCCC2)oc2ccc(S(=O)(=O)N3CC(C)CC(C)C3)cc12` (configuration not stated): 9.13 µM; for `CCCn1c(CNc2ccc(Br)cc2)nc2ccccc21`: 6.22 µM; for `S=C(c1ccc(-c2ccc(Cl)c(Cl)c2)o1)N1CCOCC1`: 11.2 µM. The result for `CCCN(CCC)c1nc(NC2CCN(C(=O)OCC)CC2)nc(OC)n1` reads 12.4 µM; that for `CCOC(=O)N1CCN(c2nc(N(c3ccccc3)c3ccccc3)nc(-n3ccnc3)n2)CC1`, 20.3 µM; that for `CCc1nc2ccccc2c(=O)n1NC(=O)c1c(O)c2cccc3c2n(c1=O)CCC3`, 12.2 µM. The same measure for `O=C(C1CCCCC1)N1CCC(c2nc3c(nnn3Cc3c(F)cccc3Cl)c(=O)[nH]2)CC1`: 18.2 µM.

As for `O=C(CCCSc1nc(-c2ccco2)cc(C(F)(F)F)n1)Nc1ccc2c(c1)OCO2`, the 50% inhibitory concentration (IC50) was 4.61 µM. For the molecule `Brc1ccccc1Cn1c(-c2cncs2)nc2ccccc21`, the concentration for half-maximal inhibition (IC50) was 10.6 µM.

As to `c1ccc(-c2oc3ncnc(NCCN4CCOCC4)c3c2-c2ccccc2)cc1`, the IC50 was 11.8 µM. For the molecule `CCn1c(CNc2cccc(Cl)c2)nnc1SCC(=O)OC1CCCCC1`, the 50% inhibitory concentration (IC50) was 17.8 µM.

Consider `CCc1ccc(S(=O)(=O)NCCc2csc(-c3ccccc3)n2)s1`, for which the IC50 is 8.87 µM. Regarding `C(=C\c1ccccc1)/CN1CCN(c2ncnc3c2oc2ccccc23)CC1`, the IC50 was 10.2 µM. On to `O=C(Nc1nc(-c2cc(Cl)sc2Cl)cs1)c1cccs1`, for which the IC50 was 1.69 µM.

Regarding `CC(C)N(Cc1nc(-c2ccc(Cl)cc2)no1)C(=O)CCC1CCCC1`, the IC50 was 15.5 µM.

Take `O=C(Nc1ccc2oc(Cc3ccc(Cl)cc3)nc2c1)c1cccnc1`: the IC50 is 53.9 µM. As to `CCN(c1ccccc1)S(=O)(=O)c1ccc(NCC2COc3ccccc3O2)nc1` (configuration not stated), the IC50 was 14.8 µM. With `O=C(Nc1ccc(Cl)cc1)NC1CCCC1Cc1ccco1` (configuration not stated), the IC50 was 3.63 µM. As for `CCCCC(=O)c1c(O)c2ccccc2oc1=O`, the IC50 is 7.48 µM.

Take `CCOc1ccc(C(=O)N2CCN(c3cccc(C)c3C)CC2)cc1`: the IC50 is 11 µM. The same measure for `CCn1c(SCC(=O)Nc2nc(-c3ccc(C)cc3)cs2)nnc1-c1ccccc1O`: 4.11 µM; for `N#Cc1nc(-c2ccc(OCc3ccccc3)cc2)oc1NCCCN1CCOCC1`: 25.9 µM; for `CSc1nc2ccc(NS(=O)(=O)c3ccc4c(c3)OCCO4)cc2s1`: 2.88 µM. `CCc1cccc(NC(=O)c2ccc(NS(=O)(=O)c3c(C)noc3C)cc2)c1`: the IC50 was 7.16 µM. The same measure for `O=C(Nc1nnc(-c2ccc3c(c2)CCCC3)o1)C1COc2ccccc2O1` (configuration not stated): 0.45 µM; for `Cc1noc(NS(=O)(=O)c2ccc(NC(=O)Nc3ccc(Cl)c(Cl)c3)cc2)c1C`: 4.51 µM; for `COCCNc1nc(-n2nc(C)cc2C)nc2sc3c(c12)CCCC3`: 6.71 µM. The same measure for `COc1ccc(Cn2nnnc2C(C(C)C)N2CCc3ccccc32)cc1` (configuration not stated): 12.7 µM; for `Cc1cc(C)c(C#N)c(SCc2ccc3c(c2)OCO3)n1`: 24.6 µM. As to `CCc1nc(N2CCCCC2C)c2oc3ccccc3c2n1` (configuration not stated), the IC50 was 13.6 µM. On to `CC(C)Cn1c(=O)c(C(=O)Nc2cnccn2)c(O)c2ccccc21`, for which the IC50 is 14 µM. For the molecule `C=CCSc1n[nH]c(-c2ccc(OCCCC)cc2)n1`, the IC50 was 93.1 µM. Take `CCn1c(Cn2nnc(-c3ccccc3)n2)nnc1SCc1ccc(Cl)c(Cl)c1`: the IC50 was 7.77 µM. Turning to `COc1ccccc1N1CCN(C(c2ccc(Cl)cc2)c2nnnn2C(C)(C)C)CC1` (configuration not stated), the IC50 is 26.5 µM.
